Source: PubChem
Shown are actives, neighbours in structure and some others; about 3.7% of the full set was active somewhere.
hERG protect = compounds protecting human hERG from proarrhythmic drug block. activation (rescue from dofetilide block), less the hit threshold, % at 10 µM. CHO-hERG, FluxOR thallium flux, dofetilide IC70 present. actives 0.51% (n = 310,000). Q12809. AID 1511;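 active = activation above the mean of controls blocked by dofetilide plus 5 SD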;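 note: thallium influx through hERG after potassium depolarization seen as dye fluorescence rise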
KCNK3 block = human KCNK3 channel inhibition, primary screen | O14649 | CHO-KCNK3 thallium flux, FluxOR fluorescence; stronger effect = lower value | B-score at 10 µM | actives 0.84% (n = 340,000) | AID 602410;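 active = B-score under library mean minus 4 SD, starting fluorescence ratio at most library mean plus 5 SD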;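 note: more negative B-score means stronger inhibition of thallium flux through KCNK3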
Kir21 inh = inhibitors of mouse Kir2.1 inward-rectifier potassium channel; P35561; HEK293-Kir2.1, FluxOR thallium flux fluorescence; stronger effect = lower value; B-score at 10 µM; actives 0.85% (n = 310,000);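 active = fluorescence ratio B-score at or below minus 3 SD of library scores, with starting-brightness B-score within 2 SD, cut at about -4.2 in these data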;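 note: channel flux triggered by added potassium and thallium sulfate stimulus; B-score of peak minus minimum fluorescence over baseline after thallium stimulus; more negative B-score means stronger Kir2.1 block with less thallium influx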
KCNK9 inh = human KCNK9 channel inhibition | B-score at 10 µM | HEK293 KCNK9, FluxOR thallium flux fluorescence; stronger effect = lower value | Q9NPC2 | actives 1.2% (n = 310,000) | AID 488922;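 active = ratio B-score over 3 SD below the library mean, with starting fluorescence within 5 SD of its mean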;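 note: negative B-score means less thallium flux so channel inhibition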
KCNQ1 act = potentiates or activates the human KCNQ1 potassium channel. actives 0.35% (n = 310,000). B-score at 10 µM. CHO-K1 KCNQ1, thallium flux FluxOR fluorescence; stronger effect = higher value. AID 2648;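 active = fluorescence ratio B-score, a plate-corrected score, at least three library SD, with initial intensity B-score within 5 SD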
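assay system = KCNQ1-transfected CHO-K1 cells | medium = assay buffer with matched DMSO | probe or stimulus = depolarizing K+/Tl+ stimulus, K2SO4 and Tl2SO4 each 12.5 mM in 5x stock | dosing = single dose | incubation = dye 90 min, compound 20 min, room temperature | detection = kinetic FluxOR fluorescence, 10 s baseline plus 110 s post-stimulus | evaluation = ratio B score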
KCNQ1 block = human KCNQ1 channel inhibition | actives 1.3% (n = 310,000) | B-score at 10 µM | CHO-K1 KCNQ1, FluxOR thallium flux fluorescence; stronger effect = higher value;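 active = compounds whose thallium flux B-score, printed positive for inhibition, exceeds three library SD while starting fluorescence stays within three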;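 note: channel opened by potassium depolarization with thallium stimulus after 20 min compound exposure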
Of the large screens only hits and unclear results are named; the others gave an inactive call.

CN(C(=S)NC(=O)c1ccccc1Br)C1CCCCC1	KCNQ1 act 13
O=C(NC1CCN(Cc2ccccc2)CC1)c1cccc(Br)c1	Kir21 inh -4.64
OCCC1CN(Cc2cccc3nonc23)CCN1Cc1ccsc1 (configuration not stated)	none
COc1ccc(/C=C/C(=O)NC(=S)NNC(=O)c2cccs2)cc1	hERG protect 16.1
O=C(NCCCCc1ccccc1)C1CCCC1	none
CCc1cccc(NS(=O)(=O)c2c(C)nc3scc(C)n3c2=O)c1	none
O=C(CN1C(=O)NC(c2ccccc2)(c2ccccc2)C1=O)NCc1ccco1	none (no result: hERG protect, Kir21 inh, KCNK9 inh, KCNQ1 act, KCNQ1 block)
Cc1ccc(NC(=O)COC(=O)CNC(=O)c2cccs2)cc1S(=O)(=O)N1CCOCC1	none (no result: hERG protect, Kir21 inh, KCNK9 inh, KCNQ1 act, KCNQ1 block)
O=C(NCCc1ccccc1)C1CCCN(C(=O)Nc2ccc(F)cc2)C1 (configuration not stated)	none
CSc1ccc2c(c1)C(N1CCN(C)CC1)Cc1ccccc1S2 (configuration not stated)	Kir21 inh -7.9
O=C1CNC(=S)N1C1CCCCCC1	Kir21 inh -5.6
O=C(CSCc1ccco1)N1CCc2ccccc21	none
COc1ccc(CCNC(=O)c2ccc3nc[nH]c3c2)cc1	none
COC(=O)c1cc(C(=O)NCc2ccccc2)c(=O)[nH]c1C	none
CCOC(=O)c1c(-c2ccccc2)csc1NC(=O)c1ccc(S(=O)(=O)N2CC(C)OC(C)C2)cc1 (configuration not stated)	none
Cc1ccc([C@@H]2[C@@H]3C(=O)N(c4ccccc4)C(=O)[C@@H]3[C@]3(C)C(=O)N(Cc4ccc(-c5ccccc5)cc4)CC(=O)N23)o1	none
CC1CC(C)CN(CCOc2ccccc2-c2ccccc2)C1 (configuration not stated)	Kir21 inh -6.3
CC(Sc1ccc(Cl)cc1)C(=O)NCc1ccc2c(c1)OCO2 (configuration not stated)	none
O=C(NNS(=O)(=O)c1ccccc1)C1CCCCC1	none
O=C(CSc1ncnc2c1oc1ccccc12)c1cccs1	none
Cc1ccc(NC(=O)CSC(N)=O)cc1Cl	KCNK9 inh -13
COc1ccc(NC(=S)N(CCCN2CCOCC2)C(C)c2cc3ccccc3o2)cc1 (configuration not stated)	none
Cc1ccc(C(=O)N(C)CC(=O)Nc2ccc(Cl)c(C(F)(F)F)c2)cc1S(=O)(=O)N1CCCCC1	KCNK3 block -10.9 (no result: hERG protect, Kir21 inh, KCNK9 inh, KCNQ1 act, KCNQ1 block)
COC(=O)c1ccc(C2C(C#N)=C(N)Oc3cc(O)ccc32)cc1 (configuration not stated)	hERG protect 61
Nc1cc(=O)[nH]c(SCC(=O)Nc2cc(S(=O)(=O)N3CCCCC3)ccc2Cl)n1	none (no result: hERG protect, Kir21 inh, KCNK9 inh, KCNQ1 act, KCNQ1 block)
CCN(CC)S(=O)(=O)c1cccc(C(=O)NC(C(=O)NNC(=O)c2ccccc2F)C(C)C)c1 (configuration not stated)	none (no result: hERG protect, Kir21 inh, KCNK9 inh, KCNQ1 act, KCNQ1 block)
Cc1ccc(S(=O)(=O)N2CCN(C(=O)c3ccc(Br)o3)CC2)c(C)c1	KCNQ1 act 11
O=C(N/N=C/c1c(O)ccc2ccccc12)Nc1ccccc1	KCNQ1 block 6
CCn1c2ccccc2c2cc(CN3CCN(C(=O)c4ccco4)CC3)ccc21	none
CC(=O)c1ccc(NC(=O)CSc2nnc(NC(=O)c3ccco3)s2)cc1	none
CN(C[C@H](Cc1ccccc1)N(C[C@H](Cc1ccccc1)N(CCC(C)(C)C)N=O)N=O)N=O	KCNQ1 block 8
O=C(c1ccc(Br)cc1)N(Cc1ccco1)C1CCS(=O)(=O)C1 (configuration not stated)	none
C/C(Cl)=C\Cn1c(O)c(N=NC(N)=S)c2ccccc21	hERG protect 15
COC(=O)C1CCN(C(=O)c2cc(-c3ccc(Cl)s3)nc3ccccc23)CC1	KCNK3 block -9.12 (no result: hERG protect, Kir21 inh, KCNK9 inh, KCNQ1 act, KCNQ1 block)
COc1ccc(NC(=O)C(=O)NNC(=O)c2cccs2)cc1	hERG protect 6.9
COc1ccc(CN(C)C(=O)C2CSC3(C)CCC(=O)N23)cc1OC (configuration not stated)	none (no result: hERG protect, Kir21 inh, KCNK9 inh, KCNQ1 act, KCNQ1 block)
COc1ccccc1N1CCN(C2CCCN(C(=O)c3ccoc3C)C2)CC1 (configuration not stated)	none
COc1ccccc1-c1nnc(SCC(=O)Nc2ccc3[nH]c(=O)[nH]c3c2)n1N	none
O=C(c1ccccc1)C1Oc2ccccc2C2CC(c3cccs3)=NN12 (configuration not stated)	none
Cn1c2ccccc2c(=O)c2c(=O)n(Cc3ccccc3)c(-c3ccc(F)cc3)nc21	none
O=C(COC(=O)C1(c2ccccc2)CC1)NNC(=O)c1ccccc1	none
CC(C)COC(=O)/C(C#N)=C/c1c[nH]c2ccccc12	KCNK9 inh -7.3
Cc1sc2ncnc(NC3CCN(Cc4ccccc4)CC3)c2c1C	Kir21 inh -5.5
Cc1ccc([N+](=O)[O-])cc1NC(=O)c1ccc(C(C)(C)C)cc1	KCNQ1 block 9
COc1ccc(NC(=O)Cn2nc(C(=O)O)c3ccccc3c2=O)cc1OC	none
O=C(COC(=O)c1c2c(nc3ccccc13)/C(=C\c1ccco1)CC2)NC1CCCC1	KCNK3 block -9.4 (no result: hERG protect, Kir21 inh, KCNK9 inh, KCNQ1 act, KCNQ1 block)
O=C(NCc1ccccc1)/C(=C\c1ccccc1)NC(=O)c1ccco1	none
Cc1ccc(C(=O)N2CCN(S(=O)(=O)c3cc(Br)ccc3Br)CC2)o1	none
CC(C)(C)C(=O)N1CCCC1C(=O)O (configuration not stated)	hERG protect 4.9
O=C(Nc1ccc(Nc2ccncc2)cc1)c1ccc([N+](=O)[O-])cc1	none
Cc1[nH]nc(SCC(=O)N2CCCCC2)c1[N+](=O)[O-]	KCNQ1 act 10
CCN1C[C@@H]2[C@@H]3C(=O)N(Cc4ccccc4)C(=O)[C@@H]3[C@](C)(C1=O)N2C(=O)c1ccc(Cl)cc1	none (no result: hERG protect, Kir21 inh, KCNK9 inh, KCNQ1 act, KCNQ1 block)
COc1ccc(NC(=O)c2cc(S(=O)(=O)N3CCCC3)ccc2C)cn1	none (no result: hERG protect, Kir21 inh, KCNK9 inh, KCNQ1 act, KCNQ1 block)
O=C(Nc1cccc(-c2nnc(-c3ccco3)o2)c1)c1ccccc1	KCNK9 inh -6.9
CCC/C=C(\CCC)C(NC(=O)c1ccc(C(=O)OC)cc1)c1ccc(C(=O)OC)cc1 (configuration not stated)	KCNQ1 block 6 (no result: KCNK3 block)
COc1ccc(Cn2c(C)nnc2-c2cnn(C)c2N)cc1	none
CC(=O)c1cccc(NC(=O)C(OC(=O)c2ccccc2NS(=O)(=O)c2cccs2)c2ccccc2)c1 (configuration not stated)	KCNK9 inh -7.01
CCOC(=O)c1cc(C(=O)OCC)c2cc(Br)ccc2n1	none
O=C(N/N=C/c1sc(N2CCOCC2)nc1-c1ccccc1)c1cccc(S(=O)(=O)N2CCCC2)c1	KCNQ1 block 6
CCOC(=O)C1=C(c2ccccc2)NC(=O)NC1c1ccc(O)c(Cl)c1 (configuration not stated)	hERG protect 12.8, Kir21 inh -7.82
O=C(NC1CCCCC1)C(c1cccs1)N(Cc1cccs1)C(=O)c1cccs1 (configuration not stated)	KCNQ1 block 8
